UPR XBP1 act: activators of adaptive XBP1 UPR arm, primary screen, cell-based, CHO-XBP1 luciferase reporter, luminescence, uHTS. activation, % at 20 µM. IRE1-XBP1 UPR activation; percent of tunicamycin response, DMSO as zero. 0.33% of 330,000 active. AID 463104, 2010;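 active = versus positive control, 20 µM dose yields 30% or more activation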;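 note: 100% = tunicamycin at 10 µg/mL and 0% = DMSO only wells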
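Assay system: CHO-XBP1 luciferase reporter cells; Schedule: 6 h treatment, 37 °C; Detection: glow luminescence from Steady-Glo reagent; Benchmarks: high control tunicamycin 10 µg/mL final, low control DMSO vehicle only.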
CHOP inh: inhibitors of CHOP promoter induction, primary screen, cell-based, unfolded protein response, luciferase reporter. AID 2732, 2010. inhibition, % at 10 µM. CHO-K1 CHOP-promoter luciferase, tunicamycin-induced, 15-18 h. 3.8% of 220,000 active;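 active = compounds that reduced the stress-induced luciferase reporter signal by more than about 70% of percent inhibition, limit read from the data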;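 note: 0% = tunicamycin plus vehicle and 100% = wells without tunicamycin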
Bfl-1 A1 inh: caspase 3/7 activation in MEF A1-2A-BIM cells, primary screen, A1 inhibitor project, cell-based, luminescence, HTS. Caspase-Glo 3/7 luminescence, 3 h; percent of clofoctol response, vehicle zero. 0.066% of 330,000 active. caspase activation, % (test concentration not listed);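 active = over half of replicate activation scores above 10%, or exactly half above 10 with the replicate mean above 10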
CHOP UPR activ: activators of apoptotic CHOP UPR arm, primary screen, cell-based, CHO-CHOP luciferase reporter, luminescence, uHTS. activation, % at 10 µM. 0.34% of 330,000 active. UPR activation; percent of tunicamycin response over DMSO baseline;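 active = at 10 µM dose, activation of 40% or more, normalized to positive control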;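 note: 100% = tunicamycin at 10 µg/mL and 0% = DMSO alone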
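System: CHO-CHOP luciferase reporter cell line | Buffer or medium: F12 medium containing 10% fetal bovine serum | Doses: One dose, 10 µM in 0.5% DMSO | Times: 6 h compound exposure at 37 °C after overnight seeding | Signal: Luciferase luminescence | Read-out: % activation vs tunicamycin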
XBP1 UPR conf: IRE1-XBP1 UPR arm activators, confirmation, cell-based, CHO-XBP1 luciferase reporter, luminescence, single concentration; shares compounds with UPR XBP1 act; 63% of 1,000 active; AID 485299, 2010; activation, % at 20 µM;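 active = reporter signal at least 30% of the positive control's activation in two or more of four replicate wells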;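 note: plate controls were DMSO negative control for no effect and tunicamycin 10 µg/mL positive control for full effect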
An asterisk follows results filed as active. This is one part of a sample in which hits are shown more often than they occur.

For COc1ccc2oc(-c3ccc(C)c(NC(=O)c4ccc(N5CCOCC5)c([N+](=O)[O-])c4)c3)nc2c1 the results were UPR XBP1 act 119*, CHOP inh 5, Bfl-1 A1 inh -1, CHOP UPR activ 8 and XBP1 UPR conf 140*.
For O=C(CCn1c2c(c3ccccc31)CCCC2)NNC(=O)c1ccccc1Cl the results were UPR XBP1 act 36*, CHOP inh 22, Bfl-1 A1 inh 0, CHOP UPR activ -1 and XBP1 UPR conf 0.
Screening COc1cc(OC)cc(C(=O)Nc2ccc3nc4n(c(=O)c3c2)CCCCC4)c1 returned UPR XBP1 act 32*, Bfl-1 A1 inh -6, CHOP UPR activ 6 and XBP1 UPR conf 36*.
O=C(CCl)Nc1ccccc1Sc1ccc(Cl)cc1 was read as UPR XBP1 act 45*, CHOP inh -26, Bfl-1 A1 inh 0, CHOP UPR activ 25 and XBP1 UPR conf 7.
For Cc1ccc2c(n1)sc1c(-c3ccc(Br)cc3)c(C#N)c(N)nc12 the results were UPR XBP1 act 61*, CHOP inh 82*, Bfl-1 A1 inh 0, CHOP UPR activ 0 and XBP1 UPR conf 43*.
`COc1ccc(NC(=O)COC(=O)CCCOc2ccc(Cl)cc2Cl)cc1` gave UPR XBP1 act 75*, CHOP inh 33, Bfl-1 A1 inh 0, CHOP UPR activ 1 and XBP1 UPR conf -1.
Screening Cc1ccn2c(=O)nc(SCC(=O)N3CCC(Cc4ccccc4)CC3)nc2c1 returned UPR XBP1 act -1, Bfl-1 A1 inh 0 and CHOP UPR activ 0.
For NS(=O)(=O)c1ccc(NC(=O)COC(=O)c2cn(-c3ccccc3)nc2-c2ccc(F)cc2)cc1 the results were UPR XBP1 act 68*, CHOP inh 78*, Bfl-1 A1 inh 0, CHOP UPR activ 3 and XBP1 UPR conf 89*.
Screening COc1ccc(-c2cn(-c3ccc(C)cc3)c(=O)n2CC(=O)Nc2ccc(OC)cc2OC)cc1 returned UPR XBP1 act 0, CHOP inh -6, Bfl-1 A1 inh 1 and CHOP UPR activ 3.
For O=C(O)C1CCCN1S(=O)(=O)c1cccc(S(=O)(=O)N2CCCC2C(=O)O)c1 (configuration not stated) the results were UPR XBP1 act 2, Bfl-1 A1 inh -1 and CHOP UPR activ -1.
For O=C(Cn1c2ccccc2c(=O)c2cc([N+](=O)[O-])ccc21)Nc1ccccc1Cl the results were UPR XBP1 act 118*, CHOP inh 36, Bfl-1 A1 inh 2, CHOP UPR activ 29 and XBP1 UPR conf 80*.
`O=C1C2C3C=CC(CC3)C2C(=O)N1/N=C/c1ccc(O)c(O)c1` (configuration not stated) gave UPR XBP1 act 45*, CHOP inh 9, Bfl-1 A1 inh 0, CHOP UPR activ 23 and XBP1 UPR conf 18.
CC(C)(C)c1ccc(OCC(=O)NNC(=S)NC(=O)c2ccco2)c(Br)c1 was read as UPR XBP1 act -1, Bfl-1 A1 inh 2 and CHOP UPR activ -1.
CCC(C)(C)C1CCC2(CC1)NC(=O)N(CC(=O)N1CCN(S(=O)(=O)c3cc(C)ccc3C)CC1)C2=O (configuration not stated) was read as UPR XBP1 act 81*, Bfl-1 A1 inh 0, CHOP UPR activ 4 and XBP1 UPR conf 107*.
`COCCNC(=O)NC(=O)COC(=O)Cc1ccc2c(c1)OCCO2` gave UPR XBP1 act -2, CHOP inh 13, Bfl-1 A1 inh 0 and CHOP UPR activ -1.
For Cc1nn(C)c(C)c1NC(=O)c1cc2nc(-c3ccco3)cc(C(F)(F)F)n2n1 the results were UPR XBP1 act 3, CHOP inh -4, Bfl-1 A1 inh 0 and CHOP UPR activ -1.
O=C(Nc1cccc(Cl)c1)c1nc[nH]c1C(=O)NCCCCNC(=O)c1[nH]cnc1C(=O)Nc1cccc(Cl)c1 was read as UPR XBP1 act 60*, Bfl-1 A1 inh -1, CHOP UPR activ 8 and XBP1 UPR conf 19.
COc1ccc(C(CC(=O)c2ccccc2)S(=O)(=O)c2ccc(C)cc2)cc1 (configuration not stated) was read as UPR XBP1 act 2, CHOP inh -44, Bfl-1 A1 inh -4 and CHOP UPR activ 4.
`O=C(Nc1ccc2nn(-c3ccccc3)nc2c1)c1ccc(Br)o1` gave UPR XBP1 act 35*, CHOP inh 73*, Bfl-1 A1 inh 0, CHOP UPR activ 3 and XBP1 UPR conf 5.
Screening O=C(Nc1ccccc1)N1CCn2c(nc3ccccc32)C1 returned UPR XBP1 act -1, CHOP inh 3, Bfl-1 A1 inh -1 and CHOP UPR activ 1.
Screening O=C(Nc1cccnc1)/C(N=Nc1ccc(Cl)c(C(F)(F)F)c1)=C(\O)c1ccccc1 returned UPR XBP1 act 49*, CHOP inh 9, Bfl-1 A1 inh 0, CHOP UPR activ 13 and XBP1 UPR conf 27.
Screening CCn1c(SCC(=O)Nc2sc3c(c2C(N)=O)CCC(C)C3)nnc1-c1ccco1 (configuration not stated) returned UPR XBP1 act -1, CHOP inh 9, Bfl-1 A1 inh 0 and CHOP UPR activ -2.
For COc1ccc(/C=C/C(=O)NC(=S)NNC(=O)c2cnccn2)cc1 the results were UPR XBP1 act 9, CHOP inh 57, Bfl-1 A1 inh 0 and CHOP UPR activ -2.
`COc1ccc(-n2c(-c3cccc(OC)c3)nc(=S)c3c2CCCC3)cc1` gave UPR XBP1 act 0, CHOP inh -20, Bfl-1 A1 inh 0 and CHOP UPR activ 1.
OC(CNCC1CCCO1)Cn1c2ccc(Cl)cc2c2cc(Cl)ccc21 (configuration not stated) was read as UPR XBP1 act 64*, CHOP inh 94*, Bfl-1 A1 inh 2, CHOP UPR activ 11 and XBP1 UPR conf 59*.
`O=C(C1CCCCN1S(=O)(=O)c1ccccc1[N+](=O)[O-])N1CCCC1` (configuration not stated) gave UPR XBP1 act 0, CHOP inh 13, Bfl-1 A1 inh 0 and CHOP UPR activ -1.
Screening C/C(=N\NC(N)=S)C1=CCC2C3CC[C@H]4CC(O)CC[C@]4(C)C3CC[C@]12C (some centres not stated) returned UPR XBP1 act 41*, Bfl-1 A1 inh 2, CHOP UPR activ 21 and XBP1 UPR conf 10.
CCc1ccc(-c2cc(C(F)(F)F)n3nc(C(=O)Nc4cnn(Cc5ccc(C)cc5)c4)cc3n2)s1 was read as UPR XBP1 act 75*, CHOP inh 4, Bfl-1 A1 inh 2, CHOP UPR activ 27 and XBP1 UPR conf 288*.

Screens (PubChem BioAssay)
